In ChEMBL document CHEMBL1158787, “Antibiotic terpenoid chloro-dihydroquinones from a new marine actinomycete” (J Nat Prod, 2005):
≈ marks a conversion by molar mass, not a printed value.

Legend:
Enterococcus faecium = experiment: Antimicrobial activity against vancomycin resistant Enterococcus faecium; assay type: functional
Summary of the method: (§1)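 Broth microdilution: MRSA or VREF grown overnight at 37 °C in GYT medium (0.1% glucose, 0.25% yeast extract, 0.5% tryptone), adjusted to OD 0.04–0.06, then diluted 1:10. Test materials serially diluted 1:2, incubated 16–18 h at 37 °C. Vancomycin (MRSA) or penicillin G (VREF) as positive controls, DMSO as negative control. MIC read from OD600.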

Staphylococcus aureus = experiment: Antimicrobial activity against methicillin-resistant Staphylococcus aureus; assay type: functional; summary of the method: as §1
[1] = Cytotoxicity against human […] cell after 72 hrs by MTS assay; assay type: functional, cell-based
Summary of the method: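 HCT-116 colon carcinoma cells were preincubated overnight at 37 °C in 5% CO2/air. Test materials were serially diluted 1:4, with etoposide as positive control and DMSO as negative control. After 72 h, viability was read as MTS reduction to formazan at 490 nm. IC50 was calculated from the curves.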

Question: Which results are given for `C=C1CC[C@H](Cl)C(C)(C)[C@@H]1C[C@@]12OC(C)(C)[C@H](Cl)C=C1C(=O)c1c(cc(O)c(C)c1O)C2=O`?
Answer: MIC (Enterococcus faecium): 1.95 µg/mL (≈ 3.95 µM); MIC (Staphylococcus aureus): 1.95 µg/mL (≈ 3.95 µM)

Question: Which MIC (Enterococcus faecium) does the source give for `C=C1CC[C@H](Cl)C(C)(C)[C@@H]1C[C@@]12OC(C)(C)[C@H](Cl)C[C@]1(Cl)C(=O)c1c(cc(O)c(C)c1O)C2=O` here?
Answer: 3.9 µg/mL (≈ 7.36 µM)

Question: And the IC50 [1]?
Answer: 1.84 µg/mL (≈ 3.47 µM)

Question: What about the MIC (Staphylococcus aureus) of the same compound?
Answer: 1.9 µg/mL (≈ 3.59 µM)

Question: Which MIC (Enterococcus faecium) does the source give for `Cc1c(O)cc2c(c1O)C(=O)[C@H]1C[C@@H](Cl)C(C)(C)O[C@@]1(C[C@H]1C(C)(C)[C@@H](Cl)CC[C@]1(C)O)C2=O` here?
Answer: 3.9 µg/mL (≈ 7.6 µM)

Question: What about the IC50 [1] of the same compound?
Answer: 2.4 µg/mL (≈ 4.67 µM)

Question: What about the MIC (Staphylococcus aureus) of the same compound?
Answer: 1.95 µg/mL (≈ 3.8 µM)

Question: Which results are given for `Cc1c(O)cc2c(c1O)C(=O)C1=C[C@@H](Cl)C(C)(C)O[C@@]1(C[C@H]1C(C)(C)[C@@H](Cl)CC[C@]1(C)O)C2=O`?
Answer: MIC (Enterococcus faecium): 15.6 µg/mL (≈ 30.5 µM); IC50 [1]: 0.97 µg/mL (≈ 1.9 µM); MIC (Staphylococcus aureus): 15.6 µg/mL (≈ 30.5 µM)
